An excerpt weighted towards active compounds, which were near 4.6% of everything screened.
CHO parental Ca = ATP-evoked calcium signal inhibitors, parental CHO, primary screen, counter-screen for OX1R antagonist project, cell-based, fluorescence, Fluo-8 calcium dye | AID 463079, 2010 | parental CHO-K1, ATP-induced calcium, Fluo-8 fluorescence | inhibition, % at 5.6 µM | 0.63% of 330,000 active;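 active = inhibition above that plate's mean sample inhibition plus 3 SD, cut at about 26% in these data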;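 also: 0% = ATP-challenged DMSO wells and 100% = DMSO wells without ATP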
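material = parental CHO cells | also added = ATP as calcium-mobilizing challenge | dosing = single point at 5.6 µM | detection = intracellular calcium via Fluo-8 no-wash fluorescent dye | read-out = % inhibition | benchmarks = low control ATP plus DMSO, high control DMSO only | repeats = one well per compound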
TAAR1 antag = human TAAR1 antagonists, primary screen, Fluo-8 calcium fluorescence, CHO RD-HGA16 cells; inhibition, % at 3 µM; antagonist; Trace amine-associated receptor 1 (Homo sapiens), Q96RJ0; 1.5% of 360,000 active;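 active = inhibition above a per-plate cutoff, the mean inhibition of test compounds on that plate plus 3 SD, cut at about 49% in these data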;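 also: 0% = DMSO plus EC80 beta-PEA response and 100% = DMSO alone without agonist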
Target sequence (Q96RJ0 whole entry, looked up): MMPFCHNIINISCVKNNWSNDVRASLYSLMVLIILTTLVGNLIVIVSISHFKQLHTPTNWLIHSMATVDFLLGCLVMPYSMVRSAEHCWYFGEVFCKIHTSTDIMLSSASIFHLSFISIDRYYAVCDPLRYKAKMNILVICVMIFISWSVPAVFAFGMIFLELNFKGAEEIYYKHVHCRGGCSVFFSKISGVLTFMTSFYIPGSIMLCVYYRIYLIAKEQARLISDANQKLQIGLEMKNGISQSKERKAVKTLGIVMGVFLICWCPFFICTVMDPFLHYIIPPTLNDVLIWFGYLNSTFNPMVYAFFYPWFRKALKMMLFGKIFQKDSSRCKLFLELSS
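Test system – hTAAR1-expressing CHO RD-HGA16 cells, Gα16-coupled · Also added – β-PEA at EC80 concentration, post-compound challenge · Compound – 3 µM, single point · Incubation – dye loading 75 min at 37 °C, then 30 min room temperature · Measured by – Fluo-8 intracellular calcium dye fluorescence, real-time kinetic reads · Benchmarks – vehicle and agonist controls · Replicates – singlicate, one well per test compound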
TAAR1 agonist = human TAAR1 agonists, primary screen, Fluo-8 calcium fluorescence, CHO RD-HGA16 cells; Trace amine-associated receptor 1 (Homo sapiens), Q96RJ0; vehicle wells 0%, saturating PEA agonist 100%; activation, % at 3 µM; 0.99% of 360,000 active; AID 624467, 2012;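 active = activation above the mean activation of all test compounds in the run plus 3 SD, cut at about 38% in these data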
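Test system: RD-HGA16 (CHO) cells co-expressing Gα16 and hTAAR1; dosing: one-point dosing at 3 µM (nominal); timing: 17-24 h seeding, 75 min 37 °C dye, 30 min RT; signal: kinetic Fluo-8 calcium fluorescence; read-out basis: % activation relative to PEA EC100 response; controls: DMSO and PEA EC100; replicates: n 1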
OX1R antag-1 = antagonists of human orexin 1 receptor (OX1R). Orexin/Hypocretin receptor type 1 (Homo sapiens), O43613. OX1R-expressing cells, FRET antagonist read-out. inhibition, % at 6.6 µM. 1.8% of 330,000 active; in the data active = inhibition mostly above about 38%, no sharp cut-off; inactive = mostly below about 40%;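 also: 0% = agonist challenge alone and 100% = reference antagonist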
Target sequence (O43613 whole entry, looked up): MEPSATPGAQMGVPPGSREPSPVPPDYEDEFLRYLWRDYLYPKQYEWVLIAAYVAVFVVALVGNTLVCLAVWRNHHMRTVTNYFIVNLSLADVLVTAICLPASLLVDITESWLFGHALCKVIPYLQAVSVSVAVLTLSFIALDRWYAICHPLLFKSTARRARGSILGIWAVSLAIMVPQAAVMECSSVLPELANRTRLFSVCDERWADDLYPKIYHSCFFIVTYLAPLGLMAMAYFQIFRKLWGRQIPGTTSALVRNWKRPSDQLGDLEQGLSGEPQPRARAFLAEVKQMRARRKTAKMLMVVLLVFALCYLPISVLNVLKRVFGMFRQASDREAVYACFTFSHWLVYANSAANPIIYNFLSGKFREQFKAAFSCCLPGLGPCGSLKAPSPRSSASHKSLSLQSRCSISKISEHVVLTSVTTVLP
GPR7 antag = GPR7 receptor antagonists, primary screen, cell-based, fluorescence, single concentration; GPR7-expressing cells, fluorescence antagonist assay; 1.1% of 290,000 active; Neuropeptides B/W receptor type 1 (Homo sapiens), P48145; inhibition, % at 4.4 µM; in the data active = inhibition above about 16%, passing the limit was not always enough;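 also: cells stimulated with the agonist NPW; 0% = agonist with vehicle and 100% = vehicle without agonist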
OX1R antag-2 = OX1R (HCRTR1) antagonists, primary screen, fluorescence, CHO/OX1R cells, Fluo-8 calcium, orexin A | Orexin/Hypocretin receptor type 1 (Homo sapiens), O43613 | Fluo-8 calcium fluorescence | inhibition, % at 5 µM | 0.43% of 330,000 active | AID 434989, 2010;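 active = inhibition above its plate's threshold, mean inhibition of all tested compounds on the plate plus 3 SD, cut at about 37% in these data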;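 also: 0% = orexin A challenge wells and 100% = SB-334867-A antagonist wells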
GPR7 antag cf = GPR7 receptor antagonists, confirmation, cell-based, fluorescence, single concentration; 52% of 2,400 active; inhibition, % at 4.4 µM; GPR7-expressing cells, calcium fluorescence antagonist mode; shares compounds with GPR7 antag; in the data active = inhibition above about 24%;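 also: stimulated with the GPR7 agonist NPW; 0% = agonist plus vehicle and 100% = vehicle alone without agonist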
MCHR1 antagonist = MCHR1 antagonists in cells, counter-screen for GPR7 antagonist project, cell-based, fluorescence, human; shares compounds with GPR7 antag; MCHR1-expressing cells, fluorescence antagonist assay; inhibition, % at 4.4 µM; 62% of 2,400 active; AID 2148, 2009;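 also: 0% = vehicle with agonist and 100% = vehicle without agonist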
OX1R Ca confirm = OX1R (HCRTR1) antagonists, confirmation, fluorescence, CHO/OX1R cells, Fluo-8 calcium, orexin A; shares compounds with OX1R antag-2; orexin A calcium Fluo-8 fluorescence; inhibition, % at 5 µM; 38% of 1,100 active; AID 492963, 2010; in the data active = inhibition above about 29%;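 also: 0% = agonist challenge alone and 100% = reference antagonist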
CHO Ca counter = ATP-evoked calcium inhibition in parental CHO, counter-screen for OX1R antagonist project, cell-based, fluorescence, CHO-K1, triplicate; shares compounds with OX1R antag-2; ATP-induced calcium, Fluo-8 fluorescence; inhibition, % at 5.6 µM; 9.3% of 1,100 active; AID 492965, 2010;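 active = inhibition above a per-plate limit, the mean inhibition of that plate's test compounds plus 3 SD, cut at about 25% in these data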;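 also: 0% = ATP challenge with DMSO and 100% = DMSO without ATP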
OX1R HTRF confirm = OX1R (HCRTR1) antagonists, confirmation, cell-based, HTRF; AID 492964, 2010; OX1R-expressing cells, HTRF antagonist assay; shares compounds with OX1R antag-1; inhibition, % at 6.6 µM; 49% of 1,800 active; in the data active = inhibition above about 55%;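 also: CHO cells expressing OX1R stimulated with orexin A at about EC80; 0% = agonist challenge alone and 100% = reference antagonist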
CHO-K1 HTRF cnt = signal inhibition in parental CHO-K1 cells, counter-screen for OX1R antagonist project, cell-based, HTRF | shares compounds with OX1R antag-1 | HTRF counterscreen | AID 493232, 2011 | inhibition, % at 6.6 µM | 48% of 1,800 active; in the data active = inhibition above about 17%;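 also: 0% = agonist challenge with vehicle and 100% = vehicle alone without agonist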
nonsel antag count = nonselective antagonists in TAAR1 counter-screen cells, counter-screen for hTAAR1 antagonist project, cell-based, fluorescence, calcium. shares compounds with TAAR1 antag. counterscreen cell line, antagonist mode. inhibition, % at 3 µM. 77% of 2,400 active;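 also: CHO-Ga16 host cells stimulated with ATP at an EC80 level; 0% = agonist EC80 plus vehicle and 100% = vehicle without agonist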
TAAR1 ant conf = human TAAR1 antagonists, retest of hits, confirmation, cell-based, fluorescence; shares compounds with TAAR1 antag; TAAR1-expressing cells, fluorescence antagonist read-out; inhibition, % at 3 µM; 40% of 2,400 active; AID 651785, 2012; in the data active = inhibition above about 49%;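 also: CHO-Ga16 host cells challenged with agonist PEA near its EC80; 0% = agonist at EC80 plus vehicle and 100% = vehicle with no agonist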
Ga16 ag counter = calcium activation in Ga16-expressing cells, counter-screen for TAAR1 antagonist project, cell-based, fluorescence; shares compounds with TAAR1 antag; agonist counterscreen; activation, % at 3 µM; 18% of 2,400 active; AID 651953, 2012; in the data active = activation above about 12%;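 also: 0% = vehicle wells and 100% = saturating stimulus response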
TAAR1 ag counter = TAAR1 activation by candidate antagonists – cell-based, fluorescence, counter-screen for TAAR1 antagonist project | shares compounds with TAAR1 antag | hTAAR1 cell line, agonist mode | activation, % at 3 µM | 2% of 2,400 active; in the data active = activation above about 37%;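 also: CHO cells stably expressing TAAR1 with calcium dye readout; 0% = DMSO vehicle and 100% = full agonist response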
The depositor's hits bear a star; · = no result shown; ! = repeats disagree. Rule as the data show it, unless noted: active = inhibition above about 22%; inactive = the rest.

SMILES	CHO parental Ca	TAAR1 antag	TAAR1 agonist	OX1R antag-1	GPR7 antag	OX1R antag-2	GPR7 antag cf	MCHR1 antagonist	nonsel antag count	TAAR1 ant conf	Ga16 ag counter	TAAR1 ag counter	others
CCOC(=O)c1cc(-c2ccccc2)nc2c1c(C)nn2-c1ccccn1	-26	53*	16	7	46*	-36	28*	34*	22*	28	8	14
COc1cc(CNC(=O)c2cc(-c3cc(F)ccc3OC(C)C)n[nH]2)cc(OC)c1	·	25	0	·	·	·	·	·	·	·	·	·
COCCC(=O)N1CCOCC1c1cc(C(=O)NCc2ccccc2)no1 (configuration not stated)	·	-13	2	·	·	·	·	·	·	·	·	·
Cc1ccc(C2C(C#N)=C(N)Oc3cc(N)ccc32)cc1 (configuration not stated)	-6	-15	5	3	-6	0	·	·	·	·	·	·
COc1ccc(NC(=O)CSc2nnc(-c3ccoc3C)n2CCc2ccccc2)cc1	-31	13	10	65	17	32	·	·	·	·	·	·	OX1R Ca confirm=9;CHO Ca counter=-8
COc1ccc(N2C(=O)c3[nH]nc(-c4ccccc4)c3C2c2cccc(C(F)(F)F)c2)cc1 (configuration not stated)	·	-46	13	·	·	·	·	·	·	·	·	·
CCOC(=O)c1ccc(NC(=O)c2cccc(S(=O)(=O)N3CCOCC3)c2)cc1	33*	62*	23	46	24*	28	21	75*	34*	48	14*	12
Cc1ccc(OCCC(=O)N(CCC(C)C)c2c(N)n(Cc3ccccc3)c(=O)[nH]c2=O)cc1	-13	·	·	26	·	37	·	·	·	·	·	·	OX1R Ca confirm=-5;CHO Ca counter=-11
NCCc1cnc[nH]1	-2	0	2	-3	-2	-7	·	·	·	·	·	·
O=C(Nc1nc(-c2ccc(S(=O)(=O)N3CCOCC3)cc2)cs1)c1ccccc1	-3	59*!	13	16	34*	0	61*	76*	28*	50*	11	6
COc1ccc(OC)c(NC(=O)c2cccc(N3C(=O)C4C5C=CC(C6CC56)C4C3=O)c2)c1 (configuration not stated)	-7	75*	11	9	24*	-31	22	69*	46*	62*	13*	10
COc1cccc2sc(NNC(=O)COc3ccccc3)nc12	-12	-23	5	33	0	-13	·	·	·	·	·	·
COc1cc(-c2noc(C)c2/C=C/c2cccc([N+](=O)[O-])c2)cc(OC)c1OC	-7	74*	11	17	35*	0	46*	65*	28*	42	2	0
Cc1[nH]c2ccc(C(=O)OC(C)C(=O)NC3CCCCC3C)cc2c1C (configuration not stated)	11	8	-3	28	·	32	·	·	·	·	·	·	OX1R Ca confirm=14;CHO Ca counter=-6
O=C(O)c1ccc(/C=C2\SC(=S)N(NC(=O)c3ccccc3[N+](=O)[O-])C2=O)cc1	·	-18	0	·	-1	·	·	·	·	·	·	·
Cc1c(C(=O)N2CCN(c3ccc(F)cc3)CC2)sc2ncnc(N3CCN(c4ccccn4)CC3)c12	-2	70*	10	26	23*	-8	16	70*	29*	47	9	8
CN(C)S(=O)(=O)Oc1ccsc1C(=O)Nc1cccc(Cl)c1	-4	18	-1	3	-4	-1	·	·	·	·	·	·
O=C1c2ccccc2-c2n[nH]c(=O)c3ccc(N4CCCCC4)c1c23	-26	6	-1	85	-11	26	·	·	·	·	·	·	OX1R Ca confirm=14;CHO Ca counter=14
O=S(=O)(NC1CC1)c1ccc(S(=O)(=O)N2CCCc3ccccc32)cc1	1	43	4	37*	22*	82*	30*	28*	·	·	·	·	OX1R Ca confirm=60*;CHO Ca counter=5;OX1R HTRF confirm=62*;CHO-K1 HTRF cnt=-1
CN1/C(=C\C(=O)COC(=O)Cn2nnc(-c3ccccc3)n2)C(C)(C)c2ccccc21	54*	52*	9	31	26*	37	18	38*	44*	39	7	0
CC1(C)CC(C(CCN(Cc2ccccc2)C(=O)c2ccco2)c2ccc(F)cc2)CCO1 (configuration not stated)	-10	73*	5	8	31*	-3	37*	60*	41*	54*	6	0
CCOC(=O)c1nn(-c2ccccc2C)c(=O)c(C#N)c1C	2	9	5	127*	29*	-6	-12	3	·	·	·	·	OX1R HTRF confirm=65*;CHO-K1 HTRF cnt=43*
